Cneo AK release = Cryptococcus neoformans cell lysis inducers, primary screen, AK release luminescence, single concentration; 360,000 tested, 0.2% active; lysis activity, % at 15 µM; C. neoformans lysis, adenylate kinase release luminescence, 4 h; normalised: neutral wells 0, clomiphene wells 100;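 active = mean lysis activity across replicates of at least 80%, whatever share of replicates individually reach that level; inactive = mean lysis activity below 80%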
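Material – log-phase Cryptococcus neoformans yeast cells · Input – 5 × 10^6 yeast cells/mL · Medium – fresh YPD growth medium · Doses – single compound concentration per well · Timing – static 4 h at 37 °C with compound, 1 h detection · Detection – adenylate kinase release luminescence · Read-out – signal increase indicating cell lysis · Control set – Clomiphene as positive lysis control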
CaV13 FRET inh = Disruptors of the CACNA1D IQ motif to Ca2+-dependent inactivation inhibitor domain association, primary screening, Förster resonance energy transfer in intact living …; HEK cells, CFP/YFP FRET ICDI-IQ, plate reader, 10 min; percent FRET-ratio fall versus neutral wells; inhibition, % at 12.3 µM; 340,000 tested, 0.098% active;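 active = mean replicate inhibition of at least 30% and at least 1% of replicates passing that level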;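 also: 0% = median of the neutral control wells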
Ecoli rRNA inh = reduced GFP signal of wild-type E. coli, primary screen, bacterial rRNA inhibitor project, GFP/RFP fluorescence, OD600, single point | GFP signal change (wild-type ribosome), % (concentration not given with the values) | 350,000 tested, 1.6% active | E. coli WT GFP vs humanized-ribosome RFP mutants, 24 h; stronger effect = lower value; DMSO median 0, no signal -100 | AID 720706, 2013;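 active = significant combined selectivity score with lowered wild-type GFP, culture density cut under 30%, mutant RFP and density less affected; inactive = any of these conditions unmet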
CFTR F508del cor = F508del CFTR correction, initial screen, CFBE line, single point; activity (quench increase), % at 7.58 µM; CFBE cells, YFP halide quenching; stimulated with forskolin plus potentiator P3; % fluorescence drop versus neutral controls; 350,000 tested, 0.36% active;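 active = mean added fluorescence quench of at least 8% versus neutral control, with both replicates also reaching 8%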;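 also: cells transiently co-express mutant CFTR-F508del with the halide-sensitive YFP; corrector assay measuring rescue of mutant channel to the surface after 24 h compound exposure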
* hit, by the source's call. Rows were chosen to be rich in hits. Some 1.7% of all compounds tested hit in one or more screens of this group.

How did CCOC(=O)C(NC(=O)c1ccccc1)(OCC1(CC)COC1)C(F)(F)F (stereo not drawn) do in these assays?
Cneo AK release: 5; CaV13 FRET inh: 41*

How did C[C@@H]1CN([C@@H](C)CO)C(=O)c2cc(NC(=O)Nc3cccc4ccccc34)ccc2O[C@@H](C)CCCCO[C@H]1CN(C)CC1CC1 do in these assays?
Cneo AK release: 55; Ecoli rRNA inh: 4; CFTR F508del cor: 0

Results for CC(=O)NC(=S)Nc1sc2c(c1C(N)=O)CCC(C)C2 (stereo not drawn) ?
CaV13 FRET inh: 5; Ecoli rRNA inh: -28*; CFTR F508del cor: -2

What do the screens show for `COc1ccc(-c2nn(-c3ccccc3)cc2/C=C/C(=O)N2CCOCC2)cc1OC`?
CaV13 FRET inh: -3; Ecoli rRNA inh: -24*; CFTR F508del cor: 0

Results for COc1ccc(-c2cc(C(=O)Nc3ccc(S(=O)(=O)Nc4onc(C)c4C)cc3)c3ccccc3n2)cc1 ?
Cneo AK release: -23; CaV13 FRET inh: -4; Ecoli rRNA inh: -18*; CFTR F508del cor: 2

What do the screens show for `COCC(=O)Nc1ccc2c(c1)C(=O)N(C)[C@H]1CC[C@H](CC(=O)Nc3ccccc3F)O[C@@H]1CO2`?
Cneo AK release: 0; CFTR F508del cor: 3

How did CCCc1cn(CC[C@H]2CC[C@H](NC(=O)Nc3ccccc3F)[C@@H](CO)O2)nn1 do in these assays?
Cneo AK release: 8; Ecoli rRNA inh: -2; CFTR F508del cor: 2

Results for C[C@@H]1CCCCO[C@H](CN(C)S(=O)(=O)c2ccccc2)[C@H](C)CN([C@@H](C)CO)C(=O)c2cc(NC(=O)Nc3ccc(F)cc3)ccc2O1 ?
Cneo AK release: 0; Ecoli rRNA inh: -2; CFTR F508del cor: 1

Results for COc1ccc(C(=O)Nc2cccc(/C=C(\CCC(=O)O)c3nc4ccccc4s3)c2)cc1 ?
Cneo AK release: -2; CaV13 FRET inh: -8; Ecoli rRNA inh: -19; CFTR F508del cor: -1

What do the screens show for `C[C@H](CO)N1C[C@H](C)[C@H](CN(C)C(=O)Nc2ccc3c(c2)OCO3)Oc2ncc(C#Cc3ccc(C(F)(F)F)cc3)cc2C1=O`?
Cneo AK release: -7; Ecoli rRNA inh: 2; CFTR F508del cor: -2

What do the screens show for `O=C(c1cccc(F)c1)N1CCCCN2[C@@H](CO)[C@H](c3ccc(-c4ccncc4)cc3)[C@@H]2C1`?
Cneo AK release: 112*; Ecoli rRNA inh: 0; CFTR F508del cor: 1

How did O=C(C[C@@H]1C=C[C@H](NC(=O)c2ccccc2)[C@H](CO)O1)NCc1ccc(Oc2ccccc2)cc1 do in these assays?
Cneo AK release: 15; Ecoli rRNA inh: -1; CFTR F508del cor: 3

Results for CCc1cc2c(N[C@@H](Cc3c[nH]c4ccccc34)C(=O)O)ncnc2s1 ?
CaV13 FRET inh: -10

What do the screens show for `CCOC(=O)c1c(-c2ccccc2)csc1NC(=O)CCN1C(=O)c2ccccc2C1=O`?
Cneo AK release: 0; CaV13 FRET inh: -2; Ecoli rRNA inh: 3; CFTR F508del cor: -1

How did C/C=C/c1ccc([C@H]2[C@@H](CO)N(C(=O)COC)[C@@H]2CNC(=O)CC)cc1 do in these assays?
Cneo AK release: 2; Ecoli rRNA inh: 2; CFTR F508del cor: 8.3*

Results for C[C@H](CO)N1C[C@H](C)[C@H](CN(C)C(=O)CCC(F)(F)F)OCCCC[C@H](C)Oc2ccc(NC(=O)Nc3ccccc3)cc2C1=O ?
Cneo AK release: 1; Ecoli rRNA inh: -5; CFTR F508del cor: 2

How did O=C(Cc1c(F)cccc1Cl)OCC(=O)N1CCN(c2ccccc2)CC1 do in these assays?
Cneo AK release: -1; CaV13 FRET inh: -3; Ecoli rRNA inh: -21*; CFTR F508del cor: 0

What do the screens show for `CC(/C=C1\SC(=S)N(NS(=O)(=O)c2ccccc2)C1=O)=C\c1ccccc1`?
Cneo AK release: 2; CaV13 FRET inh: -4; Ecoli rRNA inh: -43*; CFTR F508del cor: -2

What do the screens show for `COc1ccc(-n2nnnc2CNC(=O)C2CC(=O)N(c3ccc(F)cc3)C2)cc1` (stereo not drawn)?
Cneo AK release: 1; CaV13 FRET inh: -5; Ecoli rRNA inh: 17; CFTR F508del cor: 1

How did CC(=O)N1[C@H](C(=O)N[C@@H](C)c2ccccc2)[C@@H](CO)[C@@H]2Cn3c(cccc3=O)[C@@H]21 do in these assays?
Cneo AK release: 56; Ecoli rRNA inh: 2; CFTR F508del cor: 1

Results for C[C@@H]1CN([C@@H](C)CO)C(=O)c2cc(C#CCN(C)C)cnc2O[C@@H]1CN(C)C(=O)c1cccnc1 ?
Cneo AK release: 1; Ecoli rRNA inh: 0; CFTR F508del cor: 0

How did COc1ccc(CCN2CN(S(=O)(=O)c3ccc(OC)cc3)c3nc4ccccc4nc32)cc1 do in these assays?
CaV13 FRET inh: -3; Ecoli rRNA inh: -9

What do the screens show for `COc1ccc(S(=O)(=O)Nc2ccc3c(c2)C(=O)N([C@@H](C)CO)C[C@H](C)[C@H](CN(C)S(=O)(=O)c2cn(C)cn2)OCCCC[C@@H](C)O3)cc1`?
Cneo AK release: -3; Ecoli rRNA inh: -1; CFTR F508del cor: -1

What do the screens show for `O=C1/C(=C/c2cccc(Cl)c2)SC(=S)N1CCC(=O)N1CCCCC1CCO` (stereo not drawn)?
Cneo AK release: 1; CaV13 FRET inh: -4; Ecoli rRNA inh: -22*; CFTR F508del cor: 0

How did CCC(=O)N1C[C@H](O)COC[C@@H]2O[C@@H](CC(=O)NCc3ccccc3Cl)CC[C@H]21 do in these assays?
Cneo AK release: 117*; Ecoli rRNA inh: 2; CFTR F508del cor: 1

What do the screens show for `O=C(O)c1ccc(N/N=C/c2ccc(-c3ccccc3Cl)o2)cc1`?
Cneo AK release: -22; CaV13 FRET inh: active; Ecoli rRNA inh: -46; CFTR F508del cor: -11

Results for COC(=O)CC1=C(c2ccc([N+](=O)[O-])cc2)CCC1=O ?
Cneo AK release: 0; CaV13 FRET inh: -4; Ecoli rRNA inh: -19*; CFTR F508del cor: -3

Results for Cc1[nH]c2ccccc2c1/C=N/NC(=S)NC(C)C ?
CaV13 FRET inh: -3; Ecoli rRNA inh: -47*; CFTR F508del cor: -5

What do the screens show for `COc1ccc(N2CCN(c3ncnc4scc(-c5ccc(F)cc5)c34)CC2)cc1`?
Cneo AK release: 2; CaV13 FRET inh: -3; Ecoli rRNA inh: -24*; CFTR F508del cor: 2

What do the screens show for `CC(=O)NC[C@H]1[C@H](c2ccc(C3=CCCC3)cc2)[C@@H](CO)N1C(=O)NC(C)C`?
Cneo AK release: 1; Ecoli rRNA inh: -7; CFTR F508del cor: 1

What do the screens show for `N#Cc1cc2c(nc1SCC(O)CS(=O)(=O)Cc1ccccc1)CCCC2` (stereo not drawn)?
Cneo AK release: 1; CaV13 FRET inh: -7; Ecoli rRNA inh: -35*; CFTR F508del cor: 0

What do the screens show for `C[C@H]1CCCCO[C@H](CN(C)C(=O)Nc2ccc(C(F)(F)F)cc2)[C@@H](C)CN([C@@H](C)CO)C(=O)c2cc(NC(=O)Nc3ccc(F)cc3)ccc2O1`?
Cneo AK release: 2; Ecoli rRNA inh: 3; CFTR F508del cor: 8.0*

Results for O=c1cc(-c2ccccc2Cl)oc2cc(O)cc(O)c12 ?
Cneo AK release: -3; CaV13 FRET inh: -4; Ecoli rRNA inh: -10; CFTR F508del cor: 3

What do the screens show for `Cc1noc(C)c1NC(=O)N(C)C[C@@H]1Oc2ccc(NC(=O)Nc3ccccc3)cc2C(=O)N([C@H](C)CO)C[C@H]1C`?
Cneo AK release: -5; Ecoli rRNA inh: -2; CFTR F508del cor: -1
